# Target: GPC3 (Homo sapiens, UniProt P51654)
# Type: cell-based
# Details: Hep3B cells, 5 µM peptide, confocal microscopy
# Summary of the method: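 Hep3B cells were seeded at ~70% confluence in EMEM with 10% FBS and no antibiotics. They were transfected with 5 nmol of each of three GPC3 siRNAs or a negative-control siRNA using a lipofection reagent. Knockdown was confirmed by anti-GPC3 Western blot with GAPDH as loading control. Cells were methanol-fixed and stained with 5 µM IRDye800-labelled peptide for 5 min at RT, plus anti-GPC3 and AF488 secondary. Intensities were quantified from confocal images.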
# GPC3, sequence (P51654 25-580): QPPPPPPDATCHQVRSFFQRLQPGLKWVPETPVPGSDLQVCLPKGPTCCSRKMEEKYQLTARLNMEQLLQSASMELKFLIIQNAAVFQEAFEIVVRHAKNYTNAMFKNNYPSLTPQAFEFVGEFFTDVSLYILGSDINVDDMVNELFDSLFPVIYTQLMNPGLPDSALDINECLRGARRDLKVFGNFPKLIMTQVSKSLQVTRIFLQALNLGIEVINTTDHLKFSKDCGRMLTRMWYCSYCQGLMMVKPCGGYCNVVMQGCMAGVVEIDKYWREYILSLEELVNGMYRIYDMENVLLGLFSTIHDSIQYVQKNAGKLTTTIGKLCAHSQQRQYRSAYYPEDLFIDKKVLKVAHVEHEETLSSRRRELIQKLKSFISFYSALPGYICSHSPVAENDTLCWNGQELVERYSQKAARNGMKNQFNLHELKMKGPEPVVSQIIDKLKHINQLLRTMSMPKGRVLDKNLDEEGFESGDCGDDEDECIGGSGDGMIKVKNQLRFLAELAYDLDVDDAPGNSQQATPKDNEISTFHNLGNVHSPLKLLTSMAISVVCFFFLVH
sequence,measurement,value
FEAEHNLALQTL [FEA*-IRDye800],"difference in fluorescence intensity siCL versus siGPC3 cells, all 3 siRNAs",non-significant difference

# — article PMC9007039 (Journal of medicinal chemistry, 2021)
